Assay results from ChEMBL document CHEMBL1145952, “Hybrid-designed inhibitors of p38 MAP kinase utilizing N-arylpyridazinones” (J Med Chem, 2003).

Tests used:
MAP kinase p38 [1] = biological target: T1, MAP kinase p38 (Homo sapiens, UniProt O15264+Q15759+Q16539+P53778); experiment: Inhibition of Tumor necrosis factor alpha release from LPS-induced THP-1 cells by ELISA; assay type: functional, cell-based
Summary of the method: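 Human THP-1 monocytic cells stimulated with LPS. Human TNFα in the cell supernatant measured by ELISA.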

[2] = biological target: Mitogen-activated protein kinase 11 (Mus musculus, UniProt Q9WUI1); experiment: Displacement of [gamma-33P]-ATP binding from active recombinant murine FLAG-Mitogen-activated protein kinase p38 beta fusion protein (GST-ATF2)
Chain of Mitogen-activated protein kinase 11 (Q9WUI1 whole entry, the tested form may be a part): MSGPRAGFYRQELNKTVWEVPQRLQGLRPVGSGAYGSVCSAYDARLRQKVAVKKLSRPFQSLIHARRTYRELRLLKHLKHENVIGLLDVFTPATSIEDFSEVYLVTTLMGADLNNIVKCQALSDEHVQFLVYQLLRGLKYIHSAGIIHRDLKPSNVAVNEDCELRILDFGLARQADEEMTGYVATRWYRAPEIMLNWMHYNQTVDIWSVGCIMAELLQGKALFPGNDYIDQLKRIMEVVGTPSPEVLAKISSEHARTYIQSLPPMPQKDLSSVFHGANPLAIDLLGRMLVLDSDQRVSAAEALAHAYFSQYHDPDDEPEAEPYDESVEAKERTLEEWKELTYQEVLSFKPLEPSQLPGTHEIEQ
Summary of the method: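 Filter-plate binding assay of compound competing with [γ-33P]ATP on active recombinant murine FLAG-tagged p38 fusion protein, with GST-ATF2. IC50 values are the average of two or more separate assays. Repeat determinations differed by ±20% on average.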

[3] = biological target: Mitogen-activated protein kinase 14 (Mus musculus, UniProt P47811); experiment: Tested in vitro for filter plate binding versus gamma-[33P]ATP in active recombinant murine FLAG-P38 alpha fusion protein (GST-Activating transcription factor-2).
Chain of Mitogen-activated protein kinase 14 (P47811 whole entry, the tested form may be a part): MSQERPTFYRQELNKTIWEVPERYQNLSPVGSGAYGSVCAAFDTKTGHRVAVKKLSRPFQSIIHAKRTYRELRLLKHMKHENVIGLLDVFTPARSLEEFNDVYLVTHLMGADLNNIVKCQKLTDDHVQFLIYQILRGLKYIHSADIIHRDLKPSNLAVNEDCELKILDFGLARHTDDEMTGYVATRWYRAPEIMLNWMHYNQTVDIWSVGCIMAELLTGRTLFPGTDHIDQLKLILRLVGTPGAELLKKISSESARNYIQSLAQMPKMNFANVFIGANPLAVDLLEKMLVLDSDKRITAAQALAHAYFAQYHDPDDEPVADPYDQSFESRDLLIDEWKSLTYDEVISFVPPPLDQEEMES

[4] = biological target: Mitogen-activated protein kinase 9 (Homo sapiens) (UniProt P45984); experiment: Inhibition of recombinant human flag-tagged JNK2-beta-2 at 10000 nM; assay type: functional
Chain of Mitogen-activated protein kinase 9 (Homo sapiens) (P45984 whole entry, looked up, the tested form may be a part): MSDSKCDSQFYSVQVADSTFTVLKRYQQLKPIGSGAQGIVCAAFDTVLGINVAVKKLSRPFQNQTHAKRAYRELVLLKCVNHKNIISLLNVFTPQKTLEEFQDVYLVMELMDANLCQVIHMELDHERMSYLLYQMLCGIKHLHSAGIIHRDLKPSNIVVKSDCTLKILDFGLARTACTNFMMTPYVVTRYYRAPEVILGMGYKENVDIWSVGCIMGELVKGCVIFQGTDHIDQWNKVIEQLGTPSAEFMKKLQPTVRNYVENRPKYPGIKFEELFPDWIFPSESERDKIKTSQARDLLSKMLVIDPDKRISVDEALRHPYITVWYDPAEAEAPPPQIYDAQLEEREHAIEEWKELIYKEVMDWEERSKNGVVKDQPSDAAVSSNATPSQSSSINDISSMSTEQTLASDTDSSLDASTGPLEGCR
Summary of the method: (§1)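 Kinase assay with recombinant human FLAG-tagged JNK2β fusion protein phosphorylating GST-ATF2. Phosphorylated GST-ATF2 detected by HTRF.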

[5] = biological target: Mitogen-activated protein kinase 11 (Mus musculus) (UniProt Q9WUI1); experiment: Displacement of [gamma-33P]-ATP from recombinant murine Mitogen-activated protein kinase p38 beta at 100 nM
Chain of Mitogen-activated protein kinase 11 (Mus musculus) (Q9WUI1 whole entry): as the sequence (Q9WUI1 whole entry, the tested form may be a part) above

[6] = biological target: Mitogen-activated protein kinase 9 (Homo sapiens) (UniProt P45984); experiment: Inhibition of recombinant human flag-tagged JNK2-beta-2 at 1000 nM; assay type: functional; summary of the method: as §1
[7] = biological target: Mitogen-activated protein kinase 14 (Mus musculus) (UniProt P47811); experiment: Inhibition of [gamma-33P]-ATP binding to recombinant murine p38 alpha at 100 nM
Chain of Mitogen-activated protein kinase 14 (Mus musculus) (P47811 whole entry): as the sequence (P47811 whole entry, the tested form may be a part) above

[8] = biological target: Mitogen-activated protein kinase 11 (Mus musculus) (UniProt Q9WUI1); experiment: Displacement of [gamma-33P]-ATP from recombinant murine Mitogen-activated protein kinase p38 beta at 5000 nM
MAP kinase p38 [9] = biological target: T1, MAP kinase p38; experiment: Inhibition of LPS-induced p38-related Tumor necrosis factor alpha release by THP-1 cells at 4000 nM; assay type: functional, cell-based
MAP kinase p38 [10] = biological target: T1, MAP kinase p38; experiment: Inhibition of LPS-induced p38-related Tumor necrosis factor alpha release in human whole blood; assay type: functional, tissue-based
[11] = biological target: Mitogen-activated protein kinase 9 (Homo sapiens) (UniProt P45984); experiment: Inhibition of recombinant human flag-tagged JNK2-beta-2 at 5000 nM; assay type: functional; summary of the method: as §1
Mus musculus [12] = experiment: Tested ex vivo for MAPKAP plasma concentration at 1 hr after dosing; assay type: functional, organism-based
Summary of the method: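 BALB/c mice (n = 5) given 3 mg/kg ip in DMSO/EtOH/PEG400/saline (10:10:60:20); blood drawn 1 h post-dose. Plasma level determined by bioassay: serial plasma dilutions run in the p38 inhibition assay, and the compound's free p38 IC50 multiplied by 1/(plasma dilution giving 50% inhibition, EC50).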

Mus musculus [13] = experiment: (§2) Ex vivo inhibition of Mitogen activated protein kinase activated protein 1 hr after 3 mg/kg dose; assay type: functional, organism-based; parameters: dose 3 mg/kg
Summary of the method: (§3)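 BALB/c mice (n = 5 per compound) dosed ip at 3 mg/kg in DMSO/EtOH/PEG400/saline (10:10:60:20). Blood collected 1 h after dosing and murine MAPKAP activity measured ex vivo as % inhibition. Significance versus vehicle assessed at p < 0.05.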

Mus musculus [14] = organism: Mus musculus; experiment: Tested ex vivo for MAPKAP inhibition, activity expressed as plasma concentration; assay type: functional, organism-based
Summary of the method: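 Mice dosed ip at 3 mg/kg and plasma taken 1 h after dosing. Plasma compound level determined by bioassay: plasma was diluted in the p38 inhibition assay to find the dilution giving 50% inhibition (EC50). Concentration = free-compound p38 IC50 × 1/dilution factor.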

[15] = as §2; assay type: functional; details: Mus musculus; summary of the method: as §3
MAP kinase p38 [16] = biological target: T1, MAP kinase p38; experiment: Inhibition of LPS-induced p38-related Tumor necrosis factor alpha release in human whole blood at 4000 nM; assay type: functional, tissue-based

SMILES | IC50 [2] [µM] | IC50 [3] [µM] | inhibition [4] [%] | inhibition [11] [%] | IC50 (MAP kinase p38 [1]) [µM] | inhibition (MAP kinase p38 [9]) [%] | IC50 (MAP kinase p38 [10]) [µM] | further results
Cc1ccccc1N1N=C(c2c(-c3cccc(Cl)c3Cl)nc3ccccn23)CCC1=O |  |  |  |  | 0.17 |  |  | inhibition [5]: 33%; inhibition [6]: 0%; inhibition [7]: 36%
O=c1ccc(-c2c(-c3cccc(C(F)(F)F)c3)nc3ccccn23)nn1-c1c(Cl)cccc1Cl |  | 1 | 0 |  |  | 41 |  | inhibition [8]: 50%
O=C1CCC(c2c(-c3cccc(C(F)(F)F)c3)nc3ccccn23)=NN1c1ccccc1Cl | 0.355 | 0.171 | 0 |  |  | 72 |  | 
O=C1CCC(c2c(-c3ccc(F)cc3F)nc3ccccn23)=NN1c1c(Cl)cccc1Cl | 0.063 | 0.008 | 22 |  | 0.01 |  | 0.205 | 
O=C1CCC(c2c(-c3cccc(Cl)c3Cl)nc3ccccn23)=NN1c1c(Cl)cccc1Cl |  | 2 |  | 26 |  | 59 |  | inhibition [8]: 57%
Cc1ccccc1N1N=C(c2c(-c3ccc(F)cc3Cl)nc3ccccn23)CCC1=O | 0.094 | 0.014 |  | 4 | 0.022 |  | 0.22 | 
O=c1ncn2nc(Sc3ccc(F)cc3F)ccc2c1-c1c(Cl)cccc1Cl |  |  |  |  |  |  |  | Concentration (Mus musculus [12]): 1730 nM; inhibition (Mus musculus [13]): 29%
Cc1ccccc1-n1nc(-c2c(-c3cccc(Cl)c3Cl)nc3ccccn23)ccc1=O | 0.044 | 0.022 | 15 |  | 0.006 |  | 0.5 | 
O=c1ccc(-c2c(-c3cccc(C(F)(F)F)c3)nc3ccccn23)nn1-c1ccccc1Cl |  | 0.344 |  |  |  | 48 |  | 
O=C1CCC(c2c(-c3ccc(F)cc3Cl)nc3ccccn23)=NN1c1ccccc1Cl | 2.6 | 0.208 | 0 |  | 0.4 |  |  | 
Cc1ccccc1-n1nc(-c2c(-c3ccc(F)cc3F)nc3ccccn23)ccc1=O | 0.14 | 0.026 |  | 15 | 0.068 |  | 0.87 | 
Cc1ccccc1N1N=C(c2c(-c3ccc(F)cc3F)nc3ccccn23)CCC1=O | 0.078 | 0.008 | 4 |  | 0.014 |  | 0.44 | 

The next lines start with results.

IC50 [2] [µM] | IC50 [3] [µM] | inhibition [4] [%] | inhibition [11] [%] | SMILES | IC50 (MAP kinase p38 [1]) [µM] | inhibition (MAP kinase p38 [9]) [%] | IC50 (MAP kinase p38 [10]) [µM] | further results
0.064 | 0.014 | 23 |  | O=c1ccc(-c2c(-c3ccc(F)cc3Cl)nc3ccccn23)nn1-c1c(Cl)cccc1Cl | 0.161 |  |  | 
0.171 | 0.076 | 0 |  | O=c1ccc(-c2c(-c3ccc(F)cc3Cl)nc3ccccn23)nn1-c1ccccc1Cl | 0.161 |  |  | 
0.112 | 0.022 |  | 11 | O=c1ccc(-c2c(-c3ccc(F)cc3F)nc3ccccn23)nn1-c1c(Cl)cccc1Cl |  | 89 | 1 | 
0.67 | 0.042 | 0 |  | O=C1CCC(c2c(-c3ccc(F)cc3Cl)nc3ccccn23)=NN1c1c(Cl)cccc1Cl | 0.18 |  |  | 
0.89 | 0.27 |  | 14 | O=c1ccc(-c2c(-c3cccc(Cl)c3Cl)nc3ccccn23)nn1-c1c(Cl)cccc1Cl |  | 65 |  | 
0.028 | 0.009 |  | 16 | Cc1ccccc1-n1nc(-c2c(-c3ccc(F)cc3Cl)nc3ccccn23)ccc1=O | 0.02 |  | 0.1 | Concentration (Mus musculus [14]): 810 nM; inhibition in vivo at 3 mg/kg [15]: 42%
0.153 | 0.049 | 40 |  | O=c1ccc(-c2c(-c3ccc(F)cc3)nc3ccccn23)nn1-c1c(Cl)cccc1Cl | 0.07 |  |  | inhibition (MAP kinase p38 [16]): 60%
